Published values of several laboratories.
Each line is one published result; the experiments were not run side by side.
Target: NUAK family SNF1-like kinase 1 (NUAK1, Homo sapiens, UniProt O60285)
Sequence (O60285 1-661, as in one of the studies): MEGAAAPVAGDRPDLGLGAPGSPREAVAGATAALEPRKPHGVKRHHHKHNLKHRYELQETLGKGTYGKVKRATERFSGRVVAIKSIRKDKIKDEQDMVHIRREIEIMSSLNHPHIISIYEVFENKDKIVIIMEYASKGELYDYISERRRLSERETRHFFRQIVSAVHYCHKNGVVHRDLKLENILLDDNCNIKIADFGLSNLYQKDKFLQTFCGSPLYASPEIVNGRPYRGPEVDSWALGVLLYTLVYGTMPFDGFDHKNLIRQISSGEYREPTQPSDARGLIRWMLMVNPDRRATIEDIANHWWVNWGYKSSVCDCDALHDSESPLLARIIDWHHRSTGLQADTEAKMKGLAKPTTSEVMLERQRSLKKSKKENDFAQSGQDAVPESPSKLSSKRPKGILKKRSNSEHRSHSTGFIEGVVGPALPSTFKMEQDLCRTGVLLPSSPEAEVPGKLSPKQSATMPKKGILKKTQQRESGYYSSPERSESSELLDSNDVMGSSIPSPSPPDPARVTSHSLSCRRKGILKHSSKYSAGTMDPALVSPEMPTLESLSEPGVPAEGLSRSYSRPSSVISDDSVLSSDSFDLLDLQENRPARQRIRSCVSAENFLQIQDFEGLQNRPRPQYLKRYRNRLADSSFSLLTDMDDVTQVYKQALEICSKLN

`O=C(c1ccc(Nc2ncc(Cl)c(-c3ccc(Cl)s3)n2)cc1)N1CCC(N2CCCC2)CC1` has a remaining binding of 0.65% (binding, competition with immobilised ligand; 1 µM).
`Cn1cc(Cl)c2c(Oc3c(F)cc(Nc4cc(Cl)nc(N)n4)cc3F)ccnc21` has a remaining binding of 96% (cell-free assay, competition with immobilised ligand; 0.1 µM).
For `CCN1CCN(Cc2ccc(C(=O)Nc3ccc(C)c(Oc4ccc5c(c4)CC(=O)N5)c3)cc2C(F)(F)F)CC1`, the remaining binding was 100% (binding, competition with immobilised ligand; 1 µM).
For `CN(C)C(=O)Cn1cc(-c2nc([C@@](C)(c3ccc(-c4cnc(N)nc4)cc3)C3CC3)no2)cn1`, the remaining binding was 100% (cell-free assay, competition with immobilised ligand; 1 µM).
`Cc1cnc(Nc2ccc(C(=O)N3CCC(N4CCCC4)CC3)cc2)nc1-c1cc2ccccc2s1` gave a remaining binding of 2.7% (binding, competition with immobilised ligand; 1 µM).
With `O=C(NCc1ncc(C(F)(F)F)cc1Cl)c1ccc2c(c1)C1(CCS(=O)(=O)CC1)[C@H](C1CC1)N2S(=O)(=O)c1ccc(F)cc1` the remaining binding was 83% (cell-free assay, competition with immobilised ligand; 1 µM).
`O=C(Nc1c[nH]nc1C(=O)NC1CCNCC1)c1cc(F)cc(F)c1` gave a remaining binding of 76% (binding, competition with immobilised ligand; 1 µM).
`CN(C)c1nccc(-c2cnn3ncccc23)n1` gave a remaining binding of 97% (binding; 1 µM).
With `COc1cnc(Nc2cccc(S(N)(=O)=O)c2)nc1N1CCN(c2ccccc2)CC1` the remaining binding was 82% (binding, competition with immobilised ligand; 1 µM).
With `CC1CCCN1c1nccc(-c2cnn3ncccc23)n1` (stereo not shown) the remaining binding was 89% (binding; 1 µM).
The remaining binding of `NS(=O)(=O)c1cc(NC(=O)Cc2ccccc2)ccc1Oc1cccc(Cl)c1` is reported as 100% (cell-free assay, competition with immobilised ligand; 1 µM).
`C[C@H]1CCN(c2nccc(-c3cnn4ncccc34)n2)C1` has a remaining binding of 90% (binding; 1 µM).
`O=C(c1ccc(Nc2ncc(Cl)c(-c3cc4ccccc4s3)n2)cc1)N1CCC(N2CCCC2)CC1` gave a remaining binding of 2.6% (binding, competition with immobilised ligand; 1 µM).
`COc1ccnn2ncc(-c3ccnc(N(C)C)n3)c12` gave a remaining binding of 82% (binding; 1 µM).
The remaining binding of `CNCc1ccccc1-c1csc([C@H](C)Nc2nc(C)nc3cc(OC)c(OC)cc23)c1` is reported as 90% (cell-free assay, competition with immobilised ligand; 1 µM).
For `N[C@@H]1CCN(c2nccc(-c3cnn4ncccc34)n2)C1`, the remaining binding was 44% (binding; 1 µM).
`C[C@H](c1ccnc(Nc2nc3ccc(-c4cc(N(C)C)ncn4)cc3[nH]2)c1)N1CCN(C(=O)CC(F)(F)F)CC1` has a remaining binding of 93% (cell-free assay, competition with immobilised ligand; 0.1 µM).
The remaining binding of `CN(C)c1nccc(-c2cnc3ncccn23)n1` is reported as 98% (binding; 1 µM).
`Nc1ncc2c(n1)-c1c([nH]c3ccc(C#CC4CC4)cc13)CCCC2` gave a remaining binding of 100% (binding, competition with immobilised ligand; 1 µM).
